Published values pooled from the literature.
Protocols differ between the studies behind these lines.

CN[C@H](CC(C)C)C(=O)N[C@H]1C(=O)N[C@@H](CC(N)=O)C(=O)N[C@H]2C(=O)NC3C(=O)N[C@H](C(=O)N[C@H](C(=O)NCCC[N+](C)(C)C)c4cc(O)cc(O)c4-c4cc3ccc4O)[C@H](O)c3ccc(c(Cl)c3)Oc3cc2cc(c3OC2OC(CO)C(O)[C@H](O)[C@@H]2O[C@H]2CC(C)(NCc3ccc(-c4ccc(Cl)cc4)cc3)[C@H](O)[C@H](C)O2)Oc2ccc(cc2Cl)[C@H]1O (stereo partly drawn)
Cmax (mouse, plasma; intravenous, 10 mg/kg): 14100 ng/mL

CN1CCCCC1Cn1cc(C(=O)c2cc([N+](=O)[O-])ccc2I)c2ccccc21 (racemic)
Cmax (mouse, plasma; oral, 25 mg/kg): 800 ng/mL

C[C@]12CC[C@H](n3ccnc3)CC1=CC[C@@H]1[C@@H]2CC[C@]2(C)C(n3cnc4ccccc43)=CC[C@@H]12.Cl
Cmax (male CD-1 mouse, plasma; oral, 10 mg/kg): 1270 ng/mL

COc1ncccc1-c1cnn2ccc(N3CCN(C(=O)OC(C)C)CC3)nc12
Cmax (mouse, plasma; oral, 10 mg/kg): 5200 nM

NCC(=O)Nc1ccc(-n2nc(C(F)(F)F)cc2-c2ccc3c(ccc4ccccc43)c2)cc1
Cmax (mouse, plasma; oral, 80 mg/kg, single dose): 2080 ng/mL

CCCCCCCC(=O)N[C@@H](CCCCN)C(=O)N[C@@H](CCCCN)C(=O)N[C@@H](C)C(=O)N[C@@H](CC(C)C)C(=O)N[C@@H](CCCCN)C(=O)N[C@@H](CC(C)C)C(=O)N[C@@H](C)C(=O)N[C@@H](CCCCN)C(=O)N[C@@H](CCCCN)C(=O)N1CCC[C@H]1C(=O)N[C@@H](CC(C)C)C(=O)N[C@@H](CCCCN)C(=O)N[C@@H](CC(C)C)C(=O)N[C@@H](CC(C)C)C(=O)N[C@@H](CCCCN)C(N)=O
Cmax (female CD-1 mouse, blood; intravenous, 1 mg/kg, single dose): 441 ng/mL

N#Cc1c(Oc2cccc(OS(=O)(=O)CCCC(F)(F)F)c2)cccc1C(F)(F)F
Cmax (mouse, plasma; oral, 5 mg/kg): 172 ng/mL

Cc1cc(C)nc(Nc2ncc(C(=O)NCCc3c(C)[nH]c4ccccc34)cn2)c1
Cmax (C57BL/6 mouse, plasma; intraperitoneal, 4.4 mg/kg): 191 ng/mL

C[C@]12CC[C@H](O)CC1=CC[C@@H]1[C@@H]2CC[C@]2(C)C(n3cnc4ccccc43)=CC[C@@H]12.Cl
Cmax (mouse, plasma; oral, 10 mg/kg): 10.5 ng/mL

CCC[C@@](N)(CO)CCc1ccc(OCCCCCC(C)C)cc1
Cmax (mouse, plasma; intraperitoneal, 10 mg/kg): 1460 nM

COc1ccc2[nH]cc(CCNc3nccc(Nc4cccc5c4ccn5C)n3)c2c1
Cmax (mouse, plasma; oral, 28.6 mg/kg): 406 ng/mL

Cc1c(P(=S)(c2ccccc2)c2ccccc2)n2ccccc2[n+]1C/C=C/c1ccccc1.[Br-]
Cmax (mouse, plasma; intraperitoneal, 10 mg/kg): 1500 nM
